# Tests used:
# [1] = test system: recurrent HGG, including DIPG; test: Survival outcomes and response, stratum B; assay type: in vivo, human
# Summary of the method: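 Dosing was BSA-based, rounded to 20 mg, and escalated from 100 mg/m2. PFS ran from therapy start to progression or any-cause death; OS ran from diagnosis to any-cause death. Event-free patients were censored at last follow-up. Survival was estimated by Kaplan–Meier.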
# newly diagnosed DIPG = test: Survival outcomes, stratum A; assay type: in vivo, human
# Summary of the method: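 Dosing began with conformal RT (1.8-Gy fractions daily, 5 days/week, 54 Gy) and continued without break. PFS ran from therapy start to progression or death; OS ran from diagnosis to death. Kaplan–Meier estimates; log-rank versus age-matched institutional DIPG cohort (1992–2011).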
# PDGF α receptor = details: cited from earlier work
# [2] = CSF crenolanib disposition; assay type: in vivo, human; details: for CSF crenolanib concentration: stratum A2 patient
# phospho-PDGFR = details: C6 glioblastoma xenograft, single oral dose of 10 mg/kg, maintained for 3 h; ref Crenolanib Investigator's Brochure, AROG Pharmaceuticals, LLC, 2011; cited from earlier work
# [3] = cited from earlier work
# [4] = in vitro, human plasma; cited from earlier work
# PDGF β receptor = details: cited from earlier work
# [5] = Serum pharmacokinetics, stratum A; assay type: in vivo, human; details: for AUC(0-t) / Cmax / half-life / Tmax: human, serum, oral; for AUC(0-t): 100 mg/m2, AUC0–T (AUC0–24h)
# [6] = Serum pharmacokinetics across all dosage levels; assay type: in vivo; details: human, oral; for Tmax: across dosage levels; for half-life: pediatric patients, across all dosage levels
# [7] = test system: human glioma xenograft (U87MG); details: after 9 days of dosing at 50 mg/kg BID, ref Crenolanib Investigator's Brochure, AROG Pharmaceuticals, LLC, 2011; cited from earlier work
# [8] = read-out: 50% inhibitory concentration
compound,measurement,setting,value
CC1(COc2ccc3c(c2)ncn3-c2ccc3cccc(N4CCC(N)CC4)c3n2)COC1 [crenolanib],1-year OS estimate,[1]; all patients in stratum B,72.1% ± 9.5%
same,1-year PFS estimate,[1]; all patients in stratum B,5.2% ± 3.5%
same,2-year OS estimate,[1]; all patients in stratum B,33.7% ± 9.7%
same,6-month PFS estimate,[1]; all patients in stratum B,10.3% ± 5.6%
same,Objective radiologic responses,[1]; stratum B,No objective radiologic responses were observed
same,1-year OS estimate,newly diagnosed DIPG; all patients in stratum A,43.3% ± 8.7%
same,1-year PFS estimate,newly diagnosed DIPG; all patients in stratum A,17.8% ± 7.2%
same,2-year OS estimate,newly diagnosed DIPG; all patients in stratum A,20.0% ± 6.8%
same,6-month PFS estimate,newly diagnosed DIPG; all patients in stratum A,74.9% ± 8.2%
same,OS distributions versus historical cohort of newly diagnosed DIPG (n = 189),"newly diagnosed DIPG; stratum A, log-rank P = .99",no significant difference
same,50% inhibitory concentration,PDGF α receptor,approximately 1 ng/mL
same,IC50,PDGF α receptor; [8],~2.25 nM
same,Kp,"[2]; human, cerebrospinal fluid / serum (total), oral, 100 mg/m^2",0.025
same,serum crenolanib concentration,"[2]; simultaneous with day 28 CSF sampling, third cycle",546 nM
same,CSF crenolanib concentration,"[2]; third cycle day 14, approximately 19 h after dose",9.15 nM
same,CSF crenolanib concentration,"[2]; third cycle day 28, approximately 19 h after dose",13.6 nM
same,inhibition of phospho-PDGFR,phospho-PDGFR,53%
same,incidence of significant elevations of liver enzymes,[3]; adults with advanced solid tumors,< 5%
same,Maximum tolerated dose (MTD),"[3]; adults, uncoated tablets with food",not reached
same,unbound fraction,[4],4.1%
same,50% inhibitory concentration,PDGF β receptor,~0.4 ng/mL
same,IC50,PDGF β receptor; [8],~0.902 nM
same,AUC(0-t),"[5]; stratum A1 (whole tablets), 100 mg/m^2, D28, median (range)",7.34 µM·h
same,AUC(0-t),"[5]; stratum A2 (crushed tablets), 100 mg/m^2, D28, median (range)",6.95 µM·h
same,Cmax,"[5]; 100 mg/m2, C MAX, stratum A1 (whole tablets), 100 mg/m^2, D1, median (range)",645 nM
same,Cmax,"[5]; 100 mg/m2, C MAX, stratum A1 (whole tablets), 100 mg/m^2, D28, median (range)",750 nM
same,Cmax,"[5]; 100 mg/m2, C MAX, stratum A2 (crushed tablets), 100 mg/m^2, D1, median (range)",692 nM
same,Cmax,"[5]; 100 mg/m2, C MAX, stratum A2 (crushed tablets), 100 mg/m^2, D28, median (range)",651 nM
same,half-life,"[5]; 100 mg/m2, Half-life, stratum A1 (whole tablets), 100 mg/m^2, D1, median (range)",8.5 h
same,half-life,"[5]; 100 mg/m2, Half-life, stratum A1 (whole tablets), 100 mg/m^2, D28, median (range)",4.9 h
same,half-life,"[5]; 100 mg/m2, Half-life, stratum A2 (crushed tablets), 100 mg/m^2, D1, median (range)",6.8 h
same,half-life,"[5]; 100 mg/m2, Half-life, stratum A2 (crushed tablets), 100 mg/m^2, D28, median (range)",5.1 h
same,Tmax,"[5]; 100 mg/m2, T MAX, stratum A1 (whole tablets), 100 mg/m^2, D1, median (range)",4 h
same,Tmax,"[5]; 100 mg/m2, T MAX, stratum A1 (whole tablets), 100 mg/m^2, D28, median (range)",6 h
same,Tmax,"[5]; 100 mg/m2, T MAX, stratum A2 (crushed tablets), 100 mg/m^2, D1, median (range)",2 h
same,Tmax,"[5]; 100 mg/m2, T MAX, stratum A2 (crushed tablets), 100 mg/m^2, D28, median (range)",4 h
same,Cmax,"[5]; 130 mg/m2, C MAX, stratum A, 130 mg/m^2, D1, median (range)",733 nM
same,Cmax,"[5]; 130 mg/m2, C MAX, stratum A, 130 mg/m^2, D28, median (range)",1110 nM
same,half-life,"[5]; 130 mg/m2, Half-life, stratum A, 130 mg/m^2, D1, median (range)",7.3 h
same,half-life,"[5]; 130 mg/m2, Half-life, stratum A, 130 mg/m^2, D28, median (range)",6.1 h
same,Tmax,"[5]; 130 mg/m2, T MAX, stratum A, 130 mg/m^2, D1, median (range)",2 h
same,Tmax,"[5]; 130 mg/m2, T MAX, stratum A, 130 mg/m^2, D28, median (range)",4 h
same,Cmax,"[5]; 170 mg/m2, C MAX, stratum A, 170 mg/m^2, D1, median (range)",1240 nM
same,Cmax,"[5]; 170 mg/m2, C MAX, stratum A, 170 mg/m^2, D28, median (range)",2010 nM
same,half-life,"[5]; 170 mg/m2, Half-life, stratum A, 170 mg/m^2, D1, median (range)",8.5 h
same,half-life,"[5]; 170 mg/m2, Half-life, stratum A, 170 mg/m^2, D28, median (range)",7.2 h
same,Tmax,"[5]; 170 mg/m2, T MAX, stratum A, 170 mg/m^2, D1, median (range)",4 h
same,Tmax,"[5]; 170 mg/m2, T MAX, stratum A, 170 mg/m^2, D28, median (range)",3 h
same,Cmax,"[5]; 220 mg/m2, C MAX, stratum A, 220 mg/m^2, D1, median (range)",1890 nM
same,Cmax,"[5]; 220 mg/m2, C MAX, stratum A, 220 mg/m^2, D28, median (range)",2270 nM
same,half-life,"[5]; 220 mg/m2, Half-life, stratum A, 220 mg/m^2, D1, median (range)",6.75 h
same,half-life,"[5]; 220 mg/m2, Half-life, stratum A, 220 mg/m^2, D28, median (range)",5.5 h
same,Tmax,"[5]; 220 mg/m2, T MAX, stratum A, 220 mg/m^2, D1, median (range)",4 h
same,Tmax,"[5]; 220 mg/m2, T MAX, stratum A, 220 mg/m^2, D28, median (range)",2 h
same,AUC0–T (AUC0–∞),"[5]; stratum A1 (whole tablets), 100 mg/m^2, D1, median (range)",8683 (4566–15 895) h·nM
same,AUC0–T (AUC0–∞),"[5]; stratum A2 (crushed tablets), 100 mg/m^2, D1, median (range)",7397 (3759–16 455) h·nM
same,AUC0–T (AUC0–∞),"[5]; stratum A, 130 mg/m^2, D1, median (range)",5951 (2675–15 291) h·nM
same,Tmax,[6]; median,4 h
same,Tmax,[6]; range,1 to 8 h
same,half-life,[6]; median,7.1 h
same,half-life,[6]; range,2.2 to 18.8 h
same,inhibition of xenograft growth,[7],47%
